Here are results for 16 compounds from PubChem BioAssay AID493176 (Broad Institute, 2011).

Inconclusive results are not listed. Active and inactive are the calls of the source.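 The calls were made as follows: active = every replicate test active, with falling luminescence and half-maximal potency within ten times the top tested dose; inconclusive = tests disagree, or partial flat loss or unreliable fit; inactive = all tests inactive, flat or rising signal or weak potency.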

In general, AC50 refers to the concentration giving half of the maximal activity seen.

System in the first assay: not listed separately
Nature of the assay: viability loss in HMLE_shECad cells – cell-based, CellTiter-Glo luminescence, dry powder, set 3, dose response (AID 493176). The following applies: HMLE_shECad viability, CellTiter-Glo luminescence, 72 h; at 19.5 µM (top of the series). Summed up:
(§1)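 Material: E-cadherin-knockdown HMLE cells (HMLE_shECad), CSC-like; quantity: 2000 cells per well; medium: serum-free CSC medium; schedule: ≥4 h settling, then ~70-74 h compound treatment at 37 °C; measured by: CellTiter-Glo luminescent signal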
For the compound `O=C(c1ccccc1)c1coc2ccc(O)c(Br)c12`, the activity change, negative = inhibition is 1.46% (inactive).

A further assay relates to HMLE_shECad viability, CellTiter-Glo luminescence, 72 h. The assay is described as above.
Conditions: not given
An outline of the steps: as §1
Take `O=C(COc1ccc(Cl)cc1Cl)N/N=C/c1ccc[nH]1`: the half-maximal activity concentration (AC50) was 5.91 µM.

As for `CN(c1ccccc1)S(=O)(=O)c1ccc(-c2ccccc2)cc1`, the AC50 is 12.7 µM.

For the compound `Cc1ccc2nc(NC(=O)c3cccc(-c4cc5ccccc5oc4=O)c3)sc2c1`, the concentration at half-maximal activity (AC50) is 5.37 µM.

For `CC(=O)c1cccc(NS(=O)(=O)c2cc(-c3cnc(C4CC4)o3)ccc2C)c1`, the half-maximal activity concentration (AC50) is 1.02 µM.

For the compound `Cc1cc(C)nc(NC(=O)/C=C/c2cccs2)c1`, the AC50 was 5.95 µM.

With `CCCCCCc1cc2cc(S(=O)(=O)c3ccc(Cl)cc3)c(=O)oc2cc1O`, the AC50 is 2.2 µM.

Turning to `CC(C)CC(=O)NC(NC(=S)Nc1sc2c(c1C#N)CCCC2)C(Cl)(Cl)Cl` (stereo unspecified), the half-maximal activity concentration (AC50) is 0.619 µM.

As for `O=C(Nc1ccccc1N1CCCC1)c1cccc(-c2cc3ccccc3oc2=O)c1`, the half-maximal activity concentration (AC50) is 10 µM.

As for `Cc1onc(-c2ccccc2)c1C(=O)Nc1sc2c(c1C#N)CCC(C)C2` (stereo unspecified), the half-maximal activity concentration (AC50) was 7.81 µM.

As for `Cc1csc(NC(=O)c2ccc(COc3ccccc3)o2)n1`, the AC50 was 12.3 µM.

For the compound `CC(C)c1ccc(/C=C/C(=O)NC2=NCCS2)cc1`, the concentration at half-maximal activity (AC50) is 7.96 µM.

Take `C/C(=N\NC(=O)c1cc(-c2cccc([N+](=O)[O-])c2)n[nH]1)c1ccccc1O`: the AC50 is 8.72 µM.

For the compound `Nc1cc(Cl)ccc1Oc1ccc2ccccc2c1`, the AC50 is 10.5 µM.

On to `CCN1C(=O)/C(=C\N2CCN(c3cccc(Cl)c3)CC2)SC1=S`, for which the concentration at half-maximal activity (AC50) is 4.92 µM.

`CC(C)(C)c1ccc2c(c1)OC(C(=O)NN=Cc1ccc[nH]1)CO2` (mixture of isomers): the concentration at half-maximal activity (AC50) is 2.21 µM.
